Results published in ChEMBL document CHEMBL1123788, “Synthesis and antitumor activity of tropolone derivatives. 5” (J Med Chem, 1987).
Values after ≈ are worked out from the molar mass of the structure shown. Active and inactive are the calls of the source. The calls are words filed in the database; no cut-off is given here.

Key:
P388 [1] = experiment: In vivo antitumor activity against leukemia P388 in mice at 200 mg/kg dosage administered intraperitoneally once a day for 1 and 5 days; type: functional, Mus musculus; conditions: route intraperitoneal
Method in brief: (§1)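 Mice bearing P388 leukemia were given the compound intraperitoneally once daily for 1 and 5 days, at doses of 0.6 to 400 mg/kg; single-dose screens were run at 400 mg/kg. Antitumor activity is reported as T/C, %.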

P388 [2] = experiment: In vivo antitumor activity against leukemia P388 in mice at 400 mg/kg dosage administered intraperitoneally once a day for 1 and 5 days; type: functional, Mus musculus; conditions: route intraperitoneal; method in brief: as §1
P388 [3] = experiment: In vivo antitumor activity against leukemia P388 in mice at 100 mg/kg dosage administered intraperitoneally once a day for 1 and 5 days; type: functional, Mus musculus; conditions: route intraperitoneal; method in brief: as §1
[4] = In vitro inhibition of KB cell growth; type: functional, cell-based; conditions: Homo sapiens
P388 [5] = experiment: In vivo antitumor activity against leukemia P388 in mice at 50 mg/kg dosage administered intraperitoneally once a day for 1 and 5 days; type: functional, Mus musculus; conditions: route intraperitoneal; method in brief: as §1
P388 [6] = experiment: In vivo antitumor activity against leukemia P388 in mice at 400 mg/kg dosage administered intraperitoneally once a day for 1 and 5 days; compound is inactive; type: functional, organism-based; set-up: dose 400 mg/kg; conditions: Mus musculus; method in brief: as §1
P388 [7] = experiment: In vivo antitumor activity against leukemia P388 in mice at 0.6 mg/kg dosage administered intraperitoneally once a day for 1 and 5 days; type: functional, Mus musculus; conditions: route intraperitoneal; method in brief: as §1
P388 [8] = experiment: In vivo antitumor activity against leukemia P388 in mice at 5 mg/kg dosage administered intraperitoneally once a day for 1 and 5 days; type: functional, Mus musculus; conditions: route intraperitoneal; method in brief: as §1
P388 [9] = experiment: In vivo antitumor activity against leukemia P388 in mice at 2.5 mg/kg dosage administered intraperitoneally once a day for 1 and 5 days; type: functional, Mus musculus; conditions: route intraperitoneal; method in brief: as §1

Row | Structure (SMILES) | IC50 [4] [µg/mL] | T/C (P388 [6]) | also measured
1 | CCOC(c1ccc(OC)cc1)c1ccc(C(C)C)cc(=O)c1O (centres undefined) | 0.5 (≈ 1.52 µM) |  | T/C (P388 [1]): 128%; T/C (P388 [2]): 140%; T/C (P388 [3]): 140%; T/C (P388 [5]): 119%
2 | COc1ccc(C(c2ccc(C(C)C)cc(=O)c2OC)c2ccc(C(C)C)cc(OC)c2=O)cc1 (centres undefined) | 5.4 (≈ 11.4 µM) | inactive | 
3 | C/N=c1\cc(C(C)C)ccc(C(c2ccc(OC)cc2)c2ccc(C(C)C)cc(NC)c2=O)c1O (centres undefined) | 100 (≈ 212 µM) | inactive | 
4 | COc1ccc(C(c2ccc(C(C)C)cc(OC)c2=O)c2ccc(C(C)C)cc(OC)c2=O)cc1 | 23.5 (≈ 49.5 µM) | inactive | 
5 | COc1ccc(C(c2ccc(C(C)C)cc(=O)c2O)c2ccc(C(C)C)cc(=O)c2O)cc1 | 0.5 (≈ 1.12 µM) |  | T/C (P388 [7]): 127%; T/C (P388 [8]): 173%; T/C (P388 [9]): 134%
6 | COc1ccc(C(c2ccc(C(C)C)cc(=O)c2O)c2ccc(C(C)C)cc(OC)c2=O)cc1 (centres undefined) | 1.7 (≈ 3.69 µM) |  | T/C (P388 [1]): 148%; T/C (P388 [2]): 60%; T/C (P388 [3]): 133%
7 | CNc1cc(C(C)C)ccc(C(c2ccc(OC)cc2)c2ccc(C(C)C)cc(=O)c2O)c1=O (centres undefined) | 50 (≈ 109 µM) | inactive | 
8 | COc1ccc(C(c2ccc(C(C)C)cc(S)c2=O)c2ccc(C(C)C)cc(S)c2=O)cc1 | 5.3 (≈ 11.1 µM) | inactive | 
9 | COc1ccc(C(c2ccc(C(C)C)cc(=O)c2OC)c2ccc(C(C)C)cc(=O)c2OC)cc1 |  | inactive | 
